Reference: ChEMBL document CHEMBL3112425, “Design, synthesis, and structure-activity relationship studies of a potent PACE4 inhibitor” (J Med Chem, 2014)
Peptide text beside a SMILES is read from it. * marks the point of attachment. X1 = N=C(N)NC/C=C/CN*

What was measured:
PC-3 = assay: Cytotoxicity against human PC3 cells after 72 hrs by MTT assay; type: functional, cell-based; conditions: PC-3, 72 h
Method in brief: (§1)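 Prostate cancer cells were kept in RPMI 1640 at 37 °C, 5% CO2, with 5% FBS for DU145 and 10% FBS for LNCaP and PC3. After 24 h, medium was changed and peptides added at various concentrations, up to 350 μM. Viability was read by MTT after 72 h treatment. IC50 from dose–response curves, triplicate, mean ± SEM.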

[1] = Half life in CD-1 mouse plasma at 0.5 ug/uL by RP-HPLC analysis; type: ADME, cell-free
Method in brief: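 Peptides at 0.5 μg/μL were incubated at 37 °C in heparinized plasma pooled from mixed-sex CD1 mice. At each time point the reaction was stopped with 1 M guanidinium-HCl, then acetonitrile, and proteins were spun out. Supernatant peptide AUC (RP-HPLC) was compared with non-incubated samples. Half-life came from a one-phase decay fit. Run ≥3 times, duplicate per time point.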

Plasma = assay: Drug degradation in CD-1 mouse plasma at 0.5 ug/uL after 30 mins by MALDI-TOF MS analysis; type: ADME, cell-free; conditions: 0.5 h
Method in brief: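 For fragment mapping, 100 μg peptide was incubated in murine plasma at 37 °C. At each time point, plasma samples were quenched with 3% TFA. Proteins were precipitated with 2 volumes acetonitrile and centrifuged at 17 000g. Supernatants were analyzed by MALDI-TOF MS for C-terminally truncated fragments.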

[2] = target: T1, Proprotein convertase subtilisin/kexin type 7 (Homo sapiens, UniProt Q16549); assay: Inhibition of human PC7 expressed in drosophila schneider 2 cells using pyroGlu-Arg-Thr-Lys-Arg-AMC as substrate after 1 hr
T1 sequence (Q16549 whole entry): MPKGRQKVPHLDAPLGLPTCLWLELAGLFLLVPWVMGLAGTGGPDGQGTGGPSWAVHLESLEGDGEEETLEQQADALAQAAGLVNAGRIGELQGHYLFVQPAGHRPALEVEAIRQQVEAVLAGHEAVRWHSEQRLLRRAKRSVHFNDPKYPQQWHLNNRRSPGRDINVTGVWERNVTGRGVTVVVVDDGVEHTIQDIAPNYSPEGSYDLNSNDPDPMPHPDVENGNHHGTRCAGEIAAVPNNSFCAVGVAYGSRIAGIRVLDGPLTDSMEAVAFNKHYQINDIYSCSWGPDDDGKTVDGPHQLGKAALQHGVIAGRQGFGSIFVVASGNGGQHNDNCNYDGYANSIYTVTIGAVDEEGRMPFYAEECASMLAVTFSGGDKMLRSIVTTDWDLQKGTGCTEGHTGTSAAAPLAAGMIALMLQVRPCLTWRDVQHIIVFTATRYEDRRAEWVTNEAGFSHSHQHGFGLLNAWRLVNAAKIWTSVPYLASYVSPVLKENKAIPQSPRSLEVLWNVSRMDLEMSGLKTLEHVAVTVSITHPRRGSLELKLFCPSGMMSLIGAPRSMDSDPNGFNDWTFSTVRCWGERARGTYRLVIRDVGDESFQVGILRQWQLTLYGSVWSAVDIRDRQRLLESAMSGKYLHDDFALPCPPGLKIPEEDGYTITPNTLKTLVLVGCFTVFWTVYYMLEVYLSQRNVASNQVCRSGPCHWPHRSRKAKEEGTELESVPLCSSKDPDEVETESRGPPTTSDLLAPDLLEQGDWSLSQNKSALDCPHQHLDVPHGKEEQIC
Method in brief: (§2)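 Human enzymes were expressed in Drosophila S2 cells and purified. Fluorogenic pyroGlu-RTKR-AMC was used at fixed concentration with varied inhibitor, 37 °C over 1 h. Buffers: furin, 100 mM Hepes pH 7.5, 1 mM CaCl2, 1 mM β-mercaptoethanol, 1.8 mg/mL BSA; PACE4 and PC7, 20 mM Bis-Tris pH 6.5, 1 mM CaCl2, 1.8 mg/mL BSA; PC2, same buffer at pH 5.7. Ki from IC50 (Cheng–Prusoff), or apparent Ki (Morrison) for tight binders. Triplicate, mean ± SD.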

[3] = target: T2, Neuroendocrine convertase 2 (Homo sapiens, UniProt P16519); assay: Inhibition of human PC2 expressed in drosophila schneider 2 cells using pyroGlu-Arg-Thr-Lys-Arg-AMC as substrate after 1 hr; method in brief: as §2
T2 sequence (P16519 whole entry): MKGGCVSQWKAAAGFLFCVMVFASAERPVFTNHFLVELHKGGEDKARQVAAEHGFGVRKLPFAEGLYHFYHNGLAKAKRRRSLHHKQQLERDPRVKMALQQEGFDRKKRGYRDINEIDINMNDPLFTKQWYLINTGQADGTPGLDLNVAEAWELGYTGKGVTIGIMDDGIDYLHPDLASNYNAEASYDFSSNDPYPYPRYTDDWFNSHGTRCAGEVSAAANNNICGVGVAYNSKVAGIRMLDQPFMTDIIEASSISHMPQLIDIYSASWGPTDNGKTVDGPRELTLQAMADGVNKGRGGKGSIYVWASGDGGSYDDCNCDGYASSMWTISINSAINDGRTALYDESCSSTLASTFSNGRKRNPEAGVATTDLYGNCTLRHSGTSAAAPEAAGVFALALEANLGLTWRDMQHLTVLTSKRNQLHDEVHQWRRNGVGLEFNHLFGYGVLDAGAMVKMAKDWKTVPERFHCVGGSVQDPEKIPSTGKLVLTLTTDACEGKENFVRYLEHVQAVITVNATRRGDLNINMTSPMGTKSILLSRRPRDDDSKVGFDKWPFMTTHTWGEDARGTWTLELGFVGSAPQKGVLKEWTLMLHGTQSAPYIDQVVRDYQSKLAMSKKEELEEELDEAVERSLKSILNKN

[4] = Acute toxicity in human DU145 cells assessed as cell death/lysis at 100 uM after 4 hrs by LDH assay; type: cell-based, DU-145; conditions: read-out: INH
Method in brief: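 DU145 cells (RPMI 1640, 5% FBS, 37 °C, 5% CO2) plated; 24 h later peptides added at 100 μM. After 4 h, release of lactate dehydrogenase into the medium was quantified enzymatically with a commercial LDH cytotoxicity kit as the measure of acute membrane damage/lysis.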

DU-145 [5] = assay: Cellular uptake in human DU145 cells after 1 hr by propidium iodide staining-based FACS analysis; type: ADME, cell-based; conditions: du-145, 1 h
Method in brief: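 FITC-βAla-labelled peptides at 10 μM were given to DU145 cells for 1 h in serum-free RPMI. Cells were collected, then washed twice with 0.05% trypsin (5 min, 37 °C) to strip membrane-bound peptide. Propidium iodide (10 μg/mL, 2 min) excluded damaged cells. FACS read 10 000 events/sample as geometric mean fluorescence, against untreated-cell autofluorescence.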

DU-145 [6] = assay: Cytotoxicity against human DU145 cells after 72 hrs by MTT assay; type: functional, cell-based; conditions: DU-145, 72 h; method in brief: as §1
Furin = Furin (Homo sapiens, UniProt P09958); assay: Inhibition of human recombinant furin expressed in drosophila schneider 2 cells using pyroGlu-Arg-Thr-Lys-Arg-AMC as substrate after 1 hr; method in brief: as §2
Sequence of Furin (P09958 whole entry): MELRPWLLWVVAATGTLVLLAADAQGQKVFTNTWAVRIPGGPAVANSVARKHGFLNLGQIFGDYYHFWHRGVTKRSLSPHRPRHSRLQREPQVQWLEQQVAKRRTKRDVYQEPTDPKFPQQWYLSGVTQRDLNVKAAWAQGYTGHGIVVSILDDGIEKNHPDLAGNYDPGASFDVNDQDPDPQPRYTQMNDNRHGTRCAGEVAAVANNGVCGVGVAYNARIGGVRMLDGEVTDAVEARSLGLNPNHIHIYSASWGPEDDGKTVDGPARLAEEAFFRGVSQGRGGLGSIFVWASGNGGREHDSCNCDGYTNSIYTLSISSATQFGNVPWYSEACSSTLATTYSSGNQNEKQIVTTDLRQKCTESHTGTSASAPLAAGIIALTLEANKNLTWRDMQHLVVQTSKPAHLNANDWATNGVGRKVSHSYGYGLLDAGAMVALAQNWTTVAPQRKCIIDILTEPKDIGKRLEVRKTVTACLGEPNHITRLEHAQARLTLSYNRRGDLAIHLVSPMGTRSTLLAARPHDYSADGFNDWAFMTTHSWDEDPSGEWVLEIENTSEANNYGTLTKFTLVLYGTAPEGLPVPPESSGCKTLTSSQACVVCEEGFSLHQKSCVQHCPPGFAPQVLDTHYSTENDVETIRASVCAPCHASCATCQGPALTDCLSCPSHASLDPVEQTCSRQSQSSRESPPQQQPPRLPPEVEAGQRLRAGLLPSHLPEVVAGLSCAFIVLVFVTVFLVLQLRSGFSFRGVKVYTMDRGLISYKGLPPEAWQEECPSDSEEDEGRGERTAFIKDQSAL

half-life at 0.5 ug/uL [1]: 7.2 h
Stability (Plasma): Unstable
Ki [2]: 72 nM
Ki [3]: 1.7 nM
Drug uptake (DU-145 [5]): Active
Ki (Furin): 27 nM
Structure (SMILES): CC(=O)N[C@@H](CC(C)C)C(=O)N[C@@H](CC(C)C)C(=O)N[C@@H](CC(C)C)C(=O)N[C@@H](CC(C)C)C(=O)N[C@@H](CCCNC(=N)N)C(=O)N[C@H](C(=O)N[C@@H](CCCCN)C(=O)NC/C=C/CNC(=N)N)C(C)C (Ac-LLLLRVK-X1)
IC50 (PC-3): 200000 nM
cytotoxicity at 4 h, 100 µM [4]: < 5%
IC50 (DU-145 [6]): 90000 nM
